Consider two compounds from publication PMC2963662 (Neuropharmacology, 2010).

SMILES strings stand for the structures.

Assay in all cases: two-electrode voltage clamp, Xenopus oocytes
Common to all, as to format: cell-based
For orientation: Two-electrode voltage clamp is typically applied to oocytes expressing channels or transporters.

Experiment [1] addresses α5β3γ2 GABAA receptor (rat, oocytes) (Rattus norvegicus, UniProt P18508+P19969). To be noted: read-out: α5. Summed up: (§1)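 Oocytes from Xenopus laevis were injected with mRNA made from rat GABAA subunit cDNAs. Two-electrode voltage clamp was done at room temperature, holding at −60 mV, with electrodes filled with […]. Cells were perfused at 6 ml/min with Ringer (90 mM NaCl, 5 mM HEPES pH 7.4, 1 mM MgCl2, KCl, CaCl2). Drug in 0.1% DMSO final was pre-applied for 30 sec, then co-applied with GABA until peak, with washes of up to 15 min.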

Experiment [2] has as its target α1β3γ2 GABAA receptor (rat, oocytes) (Rattus norvegicus, UniProt P18508+P62813). Conditions: read-out: α1. Summed up:
as §1

Experiment [3] addresses α3β3γ2 GABAA receptor (rat, oocytes) (Rattus norvegicus, UniProt P18508+P20236). To be noted: read-out: α3. The gist of the method:
as §1

In experiment [4] the target is α2β3γ2 GABAA receptor (rat, oocytes) (Rattus norvegicus, UniProt P18508+P23576). Conditions: read-out: α2. The gist of the method:
as §1

Sequence of α5β3γ2 GABAA receptor (rat, oocytes) (P19969 26-464): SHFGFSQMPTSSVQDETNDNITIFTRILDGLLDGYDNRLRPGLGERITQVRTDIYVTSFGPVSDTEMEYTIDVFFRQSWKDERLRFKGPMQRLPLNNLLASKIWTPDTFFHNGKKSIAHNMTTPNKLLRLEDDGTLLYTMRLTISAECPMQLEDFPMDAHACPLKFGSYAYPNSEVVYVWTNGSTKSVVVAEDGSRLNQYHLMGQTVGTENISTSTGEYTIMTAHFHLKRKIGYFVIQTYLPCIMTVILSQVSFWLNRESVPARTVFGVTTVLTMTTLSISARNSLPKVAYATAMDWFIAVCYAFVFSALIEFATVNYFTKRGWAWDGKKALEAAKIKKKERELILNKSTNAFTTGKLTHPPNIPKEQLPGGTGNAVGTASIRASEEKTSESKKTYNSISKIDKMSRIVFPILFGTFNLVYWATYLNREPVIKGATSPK
Sequence of α5β3γ2 GABAA receptor (rat, oocytes) (P18508 39-466): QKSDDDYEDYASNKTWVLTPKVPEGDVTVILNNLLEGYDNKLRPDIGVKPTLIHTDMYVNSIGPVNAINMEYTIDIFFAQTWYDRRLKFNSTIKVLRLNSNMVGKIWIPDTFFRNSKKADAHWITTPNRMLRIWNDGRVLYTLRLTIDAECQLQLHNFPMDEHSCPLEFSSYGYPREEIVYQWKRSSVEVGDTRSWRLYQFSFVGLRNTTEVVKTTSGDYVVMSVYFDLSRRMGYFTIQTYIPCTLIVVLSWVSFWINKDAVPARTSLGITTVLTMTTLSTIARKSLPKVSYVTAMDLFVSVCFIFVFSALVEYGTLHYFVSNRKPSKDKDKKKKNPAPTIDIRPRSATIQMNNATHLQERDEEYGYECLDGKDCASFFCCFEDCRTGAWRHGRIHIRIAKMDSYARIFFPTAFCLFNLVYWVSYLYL
Sequence of α5β3γ2 GABAA receptor (rat, oocytes) (P63079 26-473 partner): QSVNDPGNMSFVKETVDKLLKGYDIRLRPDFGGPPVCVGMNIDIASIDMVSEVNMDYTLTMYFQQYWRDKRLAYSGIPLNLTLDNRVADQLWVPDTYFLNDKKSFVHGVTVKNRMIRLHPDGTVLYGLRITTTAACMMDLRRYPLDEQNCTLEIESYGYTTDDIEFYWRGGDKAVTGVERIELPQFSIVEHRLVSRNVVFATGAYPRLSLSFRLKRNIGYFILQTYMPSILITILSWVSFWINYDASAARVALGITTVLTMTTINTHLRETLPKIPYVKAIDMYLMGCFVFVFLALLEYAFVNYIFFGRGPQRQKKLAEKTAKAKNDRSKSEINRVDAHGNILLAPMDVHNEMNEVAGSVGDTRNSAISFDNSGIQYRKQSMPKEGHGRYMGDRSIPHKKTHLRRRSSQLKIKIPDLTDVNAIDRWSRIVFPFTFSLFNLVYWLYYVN
Sequence of α3β3γ2 GABAA receptor (rat, oocytes) (P20236 29-493): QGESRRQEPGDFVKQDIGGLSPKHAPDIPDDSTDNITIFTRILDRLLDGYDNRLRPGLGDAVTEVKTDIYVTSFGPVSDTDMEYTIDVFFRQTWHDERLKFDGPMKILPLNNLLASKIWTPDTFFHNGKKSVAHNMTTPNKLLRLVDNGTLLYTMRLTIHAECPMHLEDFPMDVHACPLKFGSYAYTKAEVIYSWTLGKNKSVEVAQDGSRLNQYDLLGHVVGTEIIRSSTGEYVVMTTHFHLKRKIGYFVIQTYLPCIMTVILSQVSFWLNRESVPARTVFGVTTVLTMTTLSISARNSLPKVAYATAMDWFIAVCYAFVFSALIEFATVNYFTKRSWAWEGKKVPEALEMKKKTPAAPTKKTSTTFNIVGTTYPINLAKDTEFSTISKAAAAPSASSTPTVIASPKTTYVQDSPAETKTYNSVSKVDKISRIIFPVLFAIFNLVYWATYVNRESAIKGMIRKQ
Sequence of α3β3γ2 GABAA receptor (rat, oocytes) (P18508 39-466): as the sequence (P18508 39-466) above
Sequence of α3β3γ2 GABAA receptor (rat, oocytes) (P63079 26-473 partner): as the sequence (P63079 26-473 partner) above
Sequence of α1β3γ2 GABAA receptor (rat, oocytes) (P62813 28-455): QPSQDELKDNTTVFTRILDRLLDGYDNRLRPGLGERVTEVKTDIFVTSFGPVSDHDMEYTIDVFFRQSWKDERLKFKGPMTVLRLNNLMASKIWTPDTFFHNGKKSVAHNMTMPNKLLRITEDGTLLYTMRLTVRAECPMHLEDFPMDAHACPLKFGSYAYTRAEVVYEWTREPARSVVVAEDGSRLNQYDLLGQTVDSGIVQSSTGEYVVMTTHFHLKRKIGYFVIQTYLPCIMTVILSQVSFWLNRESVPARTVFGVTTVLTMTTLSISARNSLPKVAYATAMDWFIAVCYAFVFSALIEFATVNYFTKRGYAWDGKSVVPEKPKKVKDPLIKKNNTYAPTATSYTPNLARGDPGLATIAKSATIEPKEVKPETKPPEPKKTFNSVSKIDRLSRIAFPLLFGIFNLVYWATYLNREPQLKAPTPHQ
Sequence of α1β3γ2 GABAA receptor (rat, oocytes) (P18508 39-466): as the sequence (P18508 39-466) above
Sequence of α1β3γ2 GABAA receptor (rat, oocytes) (P63079 26-473 partner): as the sequence (P63079 26-473 partner) above
Sequence of α2β3γ2 GABAA receptor (rat, oocytes) (P23576 29-451): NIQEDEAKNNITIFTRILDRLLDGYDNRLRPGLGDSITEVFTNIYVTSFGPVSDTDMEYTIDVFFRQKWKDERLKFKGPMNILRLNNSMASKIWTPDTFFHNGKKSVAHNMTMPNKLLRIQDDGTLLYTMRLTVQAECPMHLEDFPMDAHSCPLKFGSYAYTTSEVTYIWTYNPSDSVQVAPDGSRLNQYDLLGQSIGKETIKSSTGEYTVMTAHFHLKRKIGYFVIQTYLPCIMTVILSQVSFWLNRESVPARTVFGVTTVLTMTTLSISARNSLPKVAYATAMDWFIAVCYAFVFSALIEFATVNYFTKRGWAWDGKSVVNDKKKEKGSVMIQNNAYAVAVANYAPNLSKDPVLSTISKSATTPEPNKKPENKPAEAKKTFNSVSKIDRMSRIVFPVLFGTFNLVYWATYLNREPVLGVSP
Sequence of α2β3γ2 GABAA receptor (rat, oocytes) (P18508 39-466): as the sequence (P18508 39-466) above
Sequence of α2β3γ2 GABAA receptor (rat, oocytes) (P63079 26-473 partner): as the sequence (P63079 26-473 partner) above

As to `CN1C(=O)CN=C(c2ccccc2)c2cc(Cl)ccc21` [Diazepam], the activity at 1 µM was determined as 342% in experiment [1], 314% in experiment [2], 752% in experiment [3] and 536% in experiment [4].
Take `C#Cc1ccc2c(c1)C(c1ccccc1F)=N[C@@H](C)c1c(C(=O)OCC)ncn1-2` [SH-053-2'F-S-CH3, (S)-8-ethynyl-6-(2-fluoro-phenyl)-4-methyl-4H-2,5,10b-triaza-benzo[e]azulene-3-carboxylic acid ethyl ester]: the activity at 1 µM in experiment [1] was found to be 389%.
